Activity calls are given as the source filed them. The rule behind the calls is not given here.
Key:
[1] = system: Integrase (Human immunodeficiency virus 1); assay: Inhibition of strand -transfer (ST) activity in the presence of Mn2+
[2] = system: Integrase (Human immunodeficiency virus 1); assay: Inhibition of 3'-processing (TC) in the presence of Mn2+ in vitro
[3] = system: Molluscum contagiosum virus; assay: DNA relaxation activity tested by the inhibition of the Type 1B topoisomerase of molluscum contagiosum virus (MCV); assay type: functional
Summary of the method: (§1)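 Type 1B topoisomerase of molluscum contagiosum virus tested as a counterscreen. Supercoiled DNA relaxation was analysed on gels.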

[4] = HeLa cell cytotoxicity by MTT cytotoxicity assay; assay type: cell-based; conditions: human, HeLa cells; read-out: LD50 (the source's name)
Summary of the method: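 HeLa cells in culture exposed to a range of compound concentrations; viability read by MTT assay.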

[5] = system: Human immunodeficiency virus 1; assay: In vitro integration activity provided by preintegration complexes isolated from HIV-infected cells; assay type: functional
Summary of the method: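 Preintegration complexes were made with biologically inactivated HIV-based vectors and isolated from infected cells. They integrate their endogenously synthesized viral cDNA into an added target DNA, read out by microtiter plate assay over a range of compound concentrations.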

[6] = target: T1, Topoiomerase 1B (Molluscum contagiosum virus subtype 1) (UniProt Q98254); assay: (§2) DNA cleavage and religation activity as inhibition of type 1B topoisomerase of molluscum contagiosum virus (MCV); assay type: functional
T1 sequence (whole entry): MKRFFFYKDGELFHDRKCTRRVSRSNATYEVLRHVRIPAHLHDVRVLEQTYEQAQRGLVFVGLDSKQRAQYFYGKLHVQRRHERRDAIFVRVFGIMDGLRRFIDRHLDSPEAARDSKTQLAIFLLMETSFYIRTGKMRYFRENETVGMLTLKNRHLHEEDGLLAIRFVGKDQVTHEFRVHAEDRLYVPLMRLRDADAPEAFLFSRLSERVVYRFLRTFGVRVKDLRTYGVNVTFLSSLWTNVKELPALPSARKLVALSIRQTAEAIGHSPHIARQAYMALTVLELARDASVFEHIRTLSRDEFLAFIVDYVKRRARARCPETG
Summary of the method: (§3)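 Type 1B topoisomerase of molluscum contagiosum virus tested as a counterscreen in a microtiter plate format that reads out DNA cleavage and religation.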

[7] = system: Integrase (Human immunodeficiency virus 1); assay: Tested in vitro against strand -transfer (ST) activity in the presence of Mg2+ as the cationic cofactor
[8] = system: Molluscum contagiosum virus; assay: DNA cleavage and religation activity tested by the inhibition of the type 1B topoisomerase of molluscum contagiosum virus (MCV) at a concentration of 200 uM; NA is Not Active.; assay type: functional
Summary of the method: (§4)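 MCV type 1B topoisomerase counterscreen in microtiter plate format, reading DNA cleavage and religation; compounds tested up to 200 uM.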

[9] = system: Integrase (Human immunodeficiency virus 1); assay: Compound was tested in vitro against strand -transfer (ST) activity in the presence of Mn2+ at a concentration of 200 uM; NA is Not Active.
[10] = system: Integrase (Human immunodeficiency virus 1); assay: Compound was tested in vitro against 3'-processing (TC) in the presence of Mn2+ at a concentration of 200 uM; Na is Not Active.
[11] = system: Integrase (Human immunodeficiency virus 1); assay: Compound was tested in vitro against strand -transfer (ST) activity in the presence of Mg2+ as the cationic cofactor at a concentration of 200 uM; NA is Not Active.
[12] = system: Molluscum contagiosum virus; assay: DNA relaxation activity tested by the inhibition of the type 1B topoisomerase of molluscum contagiosum virus (MCV) at a concentration of 200 uM; NA is Not Active.; assay type: functional
Summary of the method: (§5)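 MCV type 1B topoisomerase counterscreen reading DNA relaxation, with products analysed on gels.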

[13] = system: Molluscum contagiosum virus; assay: DNA cleavage and religation activity tested by the inhibition of the type 1B topoisomerase of molluscum contagiosum virus (MCV)at a concentration of 200 uM; NA is Not Active.; assay type: functional
Summary of the method: as §4

[14] = system: Molluscum contagiosum virus; assay: DNA relaxation activity tested by the inhibition of the type 1B topoisomerase of molluscum contagiosum virus (MCV)at a concentration of 200 uM; NA is Not Active.; assay type: functional, organism-based
Summary of the method: as §1

[15] = system: Integrase (Human immunodeficiency virus 1); assay: Compound was tested in vitro against 3''-processing (TC) in the presence of Mn2+ at a concentration of 200 uM; NA is Not Active.
Topoiomerase 1B = target: T2, Topoiomerase 1B (Molluscum contagiosum virus subtype 1, UniProt Q98254); assay: as §2; assay type: functional
T2 sequence (Q98254 whole entry): T1 sequence (whole entry)
Summary of the method: as §3

[16] = system: Molluscum contagiosum virus; assay: DNA relaxation activity tested by the inhibition of the type 1B topoisomerase of molluscum contagiosum virus (MCV)at a concentration of 500 uM; NA is Not Active.; assay type: functional, organism-based
Summary of the method: as §5

| Compound | inhibition [3] | CC50 [4] [µM] | IC50 [5] [µM] | inhibition [6] | also measured |
| --- | --- | --- | --- | --- | --- |
| CC1(C)CC2(CC(C)(C)c3ccc(O)c(N)c32)c2cc(O)c(N)cc21 (stereo not drawn) | inactive | 3 | > 80 | inactive | inhibition [1]: inactive; inhibition [2]: inactive; inhibition [7]: inactive |
| CC1(C)CC2(CC(C)(C)c3cc(O)c(O)cc32)c2cc(O)c(O)cc21 | inactive | 65 | > 80 | inactive | – |
| Cc1cc2c(cc1O)C1(CC2(C)C)CC(C)(C)c2cc(C)c(O)cc21 | – | 10 | > 80 | – | Inhibition of DNA cleavage and religation [8]: inactive; NA [9]: inactive; NA [10]: inactive; NA [11]: inactive; Inhibition of DNA relaxation [12]: inactive |
| CC1(C)CC2(CC(C)(C)c3cc(N)c(O)cc32)c2cc(O)c(N)cc21 | inactive | 47 | > 80 | inactive | inhibition [1]: inactive; inhibition [2]: inactive |
| CC1(C)CC2(CC(C)(C)c3cc(I)c(O)cc32)c2cc(O)c(I)cc21 | – | < 20 | > 80 | – | Inhibition of DNA cleavage and religation [8]: inactive; NA [11]: inactive; Inhibition of DNA relaxation [12]: inactive |
| CC1(C)CC2(CC(C)(C)c3cc(NC(N)=O)c(O)cc32)c2cc(O)c(NC(N)=O)cc21 | – | 53 | > 80 | – | NA [9]: inactive; NA [11]: inactive; NA [13]: inactive; NA [14]: inactive; NA [15]: inactive |
| CC1(C)CC2(CC(C)(C)c3cc(S(=O)(=O)O)c(O)cc32)c2cc(O)c(S(=O)(=O)O)cc21 | inactive | > 600 | > 80 | inactive | inhibition [1]: inactive; inhibition [2]: inactive |
| CC1(C)CC2(CC(C)(C)c3cc(C=O)c(O)cc32)c2cc(O)c(C=O)cc21 | – | 4 | > 80 | inactive | – |
| CC1(C)CC2(CC(C)(C)c3ccc(O)c(NC(N)=O)c32)c2cc(O)c(NC(N)=O)cc21 (stereo not drawn) | – | 60 | > 80 | – | Inhibition of DNA cleavage and religation [8]: inactive; Inhibition of DNA relaxation [12]: inactive |
| CC1(C)CC2(CC(C)(C)c3cc(OS(=O)(=O)O)c(OS(=O)(=O)O)cc32)c2cc(OS(=O)(=O)O)c(OS(=O)(=O)O)cc21 | – | 134 | > 80 | inactive | IC50 [3]: 123 µM |
| CC1(C)CC2(CC(C)(C)c3cc(Br)c(O)cc32)c2cc(O)c(Br)cc21 | – | 4 | > 80 | – | Inhibition of DNA cleavage and religation [8]: inactive; NA [11]: inactive; Inhibition of DNA relaxation [12]: inactive |
| CC1(C)CC2(CC(C)(C)c3cc([N+](=O)[O-])c(O)cc32)c2cc(O)c([N+](=O)[O-])cc21 | inactive | 198 | > 80 | inactive | inhibition [1]: inactive; inhibition [2]: inactive; inhibition [7]: inactive |
| CC1(C)CC2(CC(C)(C)c3ccc(OS(=O)(=O)O)cc32)c2cc(OS(=O)(=O)O)ccc21 | – | > 400 | > 80 | inactive | – |
| CC1(C)CC2(CC(C)(C)c3cc(Br)c(OS(=O)(=O)O)cc32)c2cc(OS(=O)(=O)O)c(Br)cc21 | – | 50 | > 80 | inactive | inhibition [1]: inactive; inhibition [2]: inactive; inhibition [7]: inactive |
| CC1(C)CC2(CC(C)(C)c3ccc(O)c([N+](=O)[O-])c32)c2cc(O)c([N+](=O)[O-])cc21 (stereo not drawn) | inactive | 41 | > 80 | inactive | – |
| CC1(C)CC2(CC(C)(C)c3c(Br)c(OS(=O)(=O)O)c(OS(=O)(=O)O)c(Br)c32)c2c(Br)c(OS(=O)(=O)O)c(OS(=O)(=O)O)c(Br)c21 | – | 207 | > 80 | – | IC50 (Topoiomerase 1B): 75 µM |
| CC1(C)CC2(CC(C)(C)c3cc([N+](=O)[O-])c(O)c([N+](=O)[O-])c32)c2cc(O)c([N+](=O)[O-])cc21 (stereo not drawn) | – | 41 | > 80 | inactive | IC50 [3]: 200 µM |
| CC1(C)CC2(CC(C)(C)c3c(Br)c(O)c(O)c(Br)c32)c2c(Br)c(O)c(O)c(Br)c21 | inactive | 18 | > 80 | – | IC50 (Topoiomerase 1B): 50 µM |
| CC1(C)CC2(CC(C)(C)c3ccc(O)cc32)c2cc(O)ccc21 | – | < 20 | > 80 | – | NA [13]: inactive; NA [16]: inactive |
